Measured values as given in paper PMC4826778 (Bioconjugate chemistry, 2015).

How the values were obtained:
[1] = Photophysical characterization; assay type: physicochemical; conditions: for ΦF: reference quinine sulfate
[2] = Frequency-domain fluorescence lifetime measurements in solution; assay type: physicochemical
Procedure, shortened: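 Frequency-domain lifetimes were measured in solution (MeOH) in a 2 × 10 mm quartz cuvette at 18 °C. Excitation was a frequency-modulated 280 nm LED, with emission collected through a 305 nm long-pass filter. PPO in ethanol (τ = 1.4 ns) served as lifetime reference. Modulation-phase data were fitted to a multi-exponential decay model, judged by residuals and χ².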

[3] = Kinetic analysis of SPAAC reaction by 1H NMR; conditions: reaction with cyclooctyne 5 in ACN-d6/D2O (3:1, v/v)
[4] = Water solubility of azido nucleosides; assay type: physicochemical
[5] = Parallel artificial membrane permeability assay; assay type: in vitro ADME; conditions: for % Fraction Absorbed / Log Pe: 75 μM; for % Fraction Absorbed: 16 h, ambient temperature; for Log Pe: log of the effective permeability coefficient
Procedure, shortened: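 PAMPA used a polycarbonate filter (0.45 μm pore) coated for 5 min with lecithin (1% or 4% in dodecane). Donor wells held test compound at 75 μM in 5% DMSO/PBS; acceptor wells held PBS. Plates were incubated 16 h at ambient temperature with gentle shaking. Acceptor concentration was measured by UV-Vis against a theoretical-equilibrium solution. Log Pe was calculated by the Wohnsland–Faller equation; at least triplicate.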

MCF-7 cells [6] = experiment: MTT cell toxicity assay; assay type: cell-based; conditions: 24 h exposure, click reaction of cyclooctyne 5 with azide 2 or 21
Procedure, shortened: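 MCF-7 cells were seeded at 1 × 10⁴ cells/mL and exposed to a range of concentrations of azide and cyclooctyne for 24 h at 37 °C in 5% CO₂. MTT (5 mg/mL solution) was added for 4 h. Medium was removed, DMSO added, and OD read at 595 nm. Viability was calculated as OD sample / OD untreated control × 100%.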

MCF-7 cells [7] = experiment: Fluorescence microscopy of in-cell click reaction; assay type: cell-based; conditions: 1 μM azide and 1 μM cyclooctyne 5
Procedure, shortened: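 MCF-7 cells were seeded at 5 × 10⁵ cells/mL on chambered coverglass and grown overnight at 37 °C in DMEM/F12 with 5% FBS. Azide (1 μM in reduced-serum medium) was added for 4 h, followed by three PBS (pH 7.5) washes. Cyclooctyne (1 μM) was then added for 16 h at 37 °C, followed by three more washes. Imaging used 360/40 excitation and 470/40 emission filters. Controls were azide only, cyclooctyne only, and preformed adduct. 0.1% trypan blue was used for quenching.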

[8] = reaction of 5 with benzyl azide in the same solvent system; cited from earlier work
[9] = In 50 mM phosphate buffer pH 7.0

## 5-(1,2,3-Triazol-1H-yl)uridine-MFCO adduct [Compound 27]
[1]
  εmax: 7100 M^−1cm^1
[1]; [9]
  λmax(emi): 339/434
[1]; In DMSO
  λmax(emi): 331/419
[1]; In MeOH
  Brightness: 0.06 M^−1cm^1
  Stokes shift: 58 nm
  λmax(abs): 269 nm
  λmax(emi): 327/412
  ΦF: 0.009

## 8-(1,2,3-Triazol-1H-yl)adenosine-MFCO adduct [Compound 17]
[1]
  εmax: 16400 M^−1cm^1
[1]; [9]
  λmax(emi): 399 nm
[1]; In DMSO
  λmax(emi): 397 nm
[1]; In MeOH
  Brightness: 0.10 M^−1cm^1
  Stokes shift: 111 nm
  λmax(abs): 271 nm
  λmax(emi): 399 nm
  λmax(exc): 288 nm
  ΦF: 0.006
[2]; In MeOH
  τ1: 0.10 ns
  τ2: 0.90 ns
  τ3: 5.30 ns
[2]; In MeOH, fractional contribution of τ1
  f1: 0.46%
[2]; In MeOH, fractional contribution of τ2
  f2: 0.39%
[2]; In MeOH, fractional contribution of τ3
  f3: 0.15%
[2]; in vitro (methanol solution)
  τaverage: 1.20 ns

## [N-]=[N+]=Nc1nc2c(N)ncnc2n1[C@@H]1O[C@H](CO)[C@@H](O)[C@H]1O [Compound 1, 8-azidoadenosine]
[3]
  second order rate constant: 0.11 M⁻¹ s⁻¹
[4]
  water solubility: easily water soluble

## [N-]=[N+]=Nc1nc2c(N)ncnc2n1[C@@H]1O[C@H](CO)[C@@H](O)[C@@H]1O [Compound 2, 8-azido-9-(β-D-arabinofuranosyl)adenine]
[1]
  fluorescence of azide substrate: no fluorescence
[5]
  % Fraction Absorbed: 18%
  Log Pe: −0.5 cm/s
[5]; 150 μM concentration
  Permeability (fraction absorbed): b Permeability for 2 at a 150 μM concentration was also 18%.
MCF-7 cells [6]
  non-cytotoxic dosage: 1 µM
MCF-7 cells [7]
  fluorescence localization in live cells: strong fluorescent localization to the nucleus
[4]
  water solubility: easily water soluble

## [N-]=[N+]=Nc1nc2c(N)ncnc2n1[C@H]1C[C@H](O)[C@@H](CO)O1 [Compound 4, 8-azido-2′-deoxyadenosine]
[5]
  % Fraction Absorbed: 20%
  Log Pe: −0.5 cm/s

## OCC1C2CCC#CCCC12 (stereo not shown) [Compound 5]
MCF-7 cells [6]
  non-cytotoxic dosage: 1 µM
[8]
  second order rate constant k: 0.14 M⁻¹ s⁻¹

## [N-]=[N+]=Nc1nc(N)c2ncn([C@@H]3O[C@H](CO)[C@@H](O)[C@H]3O)c2n1 [Compound 19, 2-azidoadenosine]
[5]
  % Fraction Absorbed: 22%
  Log Pe: −0.5 cm/s
MCF-7 cells [7]
  fluorescence localization in live cells: fluorescence localized in the nucleus

## [N-]=[N+]=Nc1cn([C@@H]2O[C@H](CO)[C@@H](O)[C@H]2O)c(=O)[nH]c1=O [Compound 21, 5-azidouridine]
[1]
  fluorescence of azide substrate: no noticeable fluorescence
MCF-7 cells [6]
  non-cytotoxic dosage: 1 µM
MCF-7 cells [7]
  fluorescence localization in live cells: fluorescence localized in the nucleus
